Source: PubChem BioAssay
The list is not random: actives were taken first. Their share in the collection is about 8.8%.
M1 ag: agonists of M1 muscarinic receptor. CHO-M1 cells, Fluo-4 calcium fluorescence, agonist mode; stronger effect = higher value. B-score at 10 µM. 3% of 64,000 active;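 active = fluorescence rise, raw or as B-score row- and column-corrected plate score, outside the 99.7% band of its plate's samples, either direction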
M1 antag: M1 muscarinic receptor (rat) antagonism. P08482. CHO-M1 cells, Fluo-4 calcium, ACh EC80 antagonist mode; stronger effect = lower value. B-score at 10 µM. 3.4% of 64,000 active;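 active = calcium fluorescence response, raw or row-and-column corrected B-score, differing from the plate sample mean either way at a set confidence level, mostly lower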
S1P3 ag: activates the human S1P3 receptor; S1P3 NFAT-BLA reporter cells, agonism, FRET ratio; relative to 1 µM S1P, basal subtracted; activation, % at 4.5 µM; 0.1% of 60,000 active;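 active = activation above the screen-wide mean plus 3 SD, cut at about 4.5% in these data, passing the limit was not always enough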
Target sequence (Q99500 whole entry, looked up): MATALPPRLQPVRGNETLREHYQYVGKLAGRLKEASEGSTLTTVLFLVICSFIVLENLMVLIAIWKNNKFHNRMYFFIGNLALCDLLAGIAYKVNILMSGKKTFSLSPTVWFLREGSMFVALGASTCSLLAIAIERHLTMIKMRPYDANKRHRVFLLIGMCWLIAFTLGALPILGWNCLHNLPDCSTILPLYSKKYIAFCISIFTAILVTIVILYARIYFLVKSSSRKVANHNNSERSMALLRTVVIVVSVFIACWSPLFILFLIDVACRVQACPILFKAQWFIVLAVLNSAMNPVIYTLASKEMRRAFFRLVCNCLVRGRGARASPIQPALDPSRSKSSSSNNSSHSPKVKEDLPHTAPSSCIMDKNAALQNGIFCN
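Assay system: stable CHO line with human S1P3, Gα16, NFAT-BLA reporter; Detection: FRET β-lactamase substrate fluorescence, excitation 405 nm, 460/535 nm emission ratio, background-subtracted; Read-out: percent activation versus median 1 µM S1P response, basal-subtracted, per plate; Incubation: cells plated overnight, compound 4 h 37 °C, substrate 2 h RT.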
S1P1 ag-PAM: activates or potentiates agonism at human S1P1 receptor; P21453; S1P1 CRE-bla cells, forskolin, beta-lactamase FRET, potentiator mode; S1P1 agonist co-added at EC20, 2 nM; 100% = saturating reference agonist, 0% = basal; activation, % at 9.5 µM; 0.57% of 56,000 active;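 active = activation above a cutoff set at the mean activation of all tested compounds plus 3 SD, cut at about 54% in these data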;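 also: forskolin at 4 µM as EC80 and the EC20 agonist is SEW2871; 100% = SEW2871 at its EC100 plus forskolin at EC80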
RORa activator: activates the human nuclear receptor RORA | CHO-K1 Gal4-RORA LBD luciferase reporter, luminescence; percent increase over mock-subtracted basal signal | activation, % at 10 µM | 1.5% of 65,000 active;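 active = activation above the mean of all tested compounds plus 3 SD, cut at about 49% in these data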;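 also: 0% = DMSO-treated RORA cells and 100% = added signal equal to DMSO minus mock-transfected cells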
SF1 activator: activators of human nuclear receptor SF-1; CHO-K1 Gal4-SF-1 LBD luciferase reporter; % increase over DMSO SF-1-specific signal; 1.9% of 65,000 active; activation, % at 10 µM; Q13285;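 active = activation above the mean activation of all tested compounds plus 3 SD, cut at about 50% in these data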
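Test system: transient Gal4-SF-1 LBD reporter, CHO-K1; Amount: 4,000 CHO-K1 cells per well; Doses: 10 µM only; Timing: compound exposure 20 h at 37 °C; Signal: luciferase light emission; Read-out basis: percent activation relative to DMSO median and mock-transfected background; Control set: DMSO negative control and −SF1 background wells; Replicates: one test per compound.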
M1 agonist conf: rat M1 muscarinic agonism, confirmation; shares compounds with M1 ag; CHO-M1 cells, Fluo-4 calcium fluorescence, agonist mode; actives lie on both sides; fluorescence change (max-min) at 10 µM; 19% of 1,700 active;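 active = fluorescence change differs from the solvent-only DMSO control mean at a set confidence level in both duplicate runs; inconclusive = differs from solvent-only control mean in just one of two runs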;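 also: an EC20 dose of acetylcholine follows compound addition during the same imaging run; raw fluorescence intensity difference in instrument units with no normalization to controls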
M4 ag counter: rat M4 muscarinic agonism, M1 counter-screen | shares compounds with M1 ag | CHO M4/Gqi5 cells, Fluo-4 calcium fluorescence, agonist mode; actives lie on both sides | fluorescence change (max-min) at 10 µM | 9% of 1,700 active | AID 1741;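 active = fluorescence change differing from the plate's solvent-only control wells at 99.7% confidence in both duplicates, whether higher or lower; inconclusive = differs from solvent controls in only one of two duplicates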
An asterisk follows results filed as active; ? = inconclusive; / = no result given.

SMILES	M1 ag	M1 antag	S1P3 ag	S1P1 ag-PAM	RORa activator	SF1 activator	M1 agonist conf	M4 ag counter
Cc1ccc(C)c(OCC(O)CN2CCCCC2C)c1 (stereo not given)	0.48	0.37	-1	-21	29	-10	/	/
O=C(Nc1nccs1)c1cc(N2CCOCC2)nc2ccccc12	3.1*	-0.44	0	5	8	7	-9	-29
O=C(Nc1nc2c(Cl)cccc2s1)c1ccc(Br)o1	-0.073	0.23	-1	-5	-1	23	/	/
COc1ccc(-c2noc(-c3ccccc3C(=O)NCc3ccco3)n2)cc1OC	4.7*	-0.24	-1	0	-19	-7	-15	-27
COc1ccc(CN2C(=O)c3cccnc3C2Nc2cc(Cl)ccc2OC)cc1 (stereo not given)	4.8*	1.1	1	1	-9	6	-4.8	-30
Cc1csc2nc(CNC(=O)C3CC=CCC3C(=O)O)cn12 (stereo not given)	0.97	-0.2	-1	2	8	30	/	/
O=C(OCCn1cncn1)c1cc2ccccc2oc1=O	-0.51	-0.29	-1	-3	-12	4	/	/
CCOC(=O)c1oc2ccc(S(=O)(=O)Nc3ccc4c(c3)n(C)c(=O)n4C)cc2c1C	5.3*	-1.6	-1	/	-30	-57	?	-76
COc1ccc(Cl)cc1NC(=O)CSc1nnc(Cn2c(=O)sc3ccccc32)n1C	0.45	0.2	0	-2	16	-5	/	/
Cc1ccc(N2CC(C(=O)Nc3ccccn3)CC2=O)cc1 (stereo not given)	4.6*	0.31	-1	/	-4	5	?	-80
COc1cc(OC)nc(NC2OC(=O)c3ccccc32)n1 (stereo not given)	0.041	0.56	-1	-8	-2	14	/	/
CCCCc1ccc(NS(=O)(=O)N(C)C)cc1	/	/	-2	3	-5	13	/	/
COc1ccc(-c2nc(-c3ccc(NC(=O)c4ccncc4)cc3)no2)cc1OC	3.8*	-0.013	0	123*	8	-10	-21	-8.7
CCCC1=C(C(=O)OCC)C(c2ccc(NC(C)=O)cc2)NC(=O)N1 (stereo not given)	0.2	-0.04	-1	13	-7	1	/	/
CCOC(=O)c1ccccc1NC(=O)CSc1nc2ccccc2n1CC(=O)N1CCCC1	0.15	0.36	0	-41	-8	-1	/	/
COc1ccc(NC(=O)C2Cc3ccccc3CN2C(=O)c2ccccc2)cn1 (stereo not given)	16*	-0.62	1	9	9	35	?	?
Cc1ccc(Cl)cc1N1CCN(C(=O)C2CCN(S(=O)(=O)c3c(C)nn(C)c3C)CC2)CC1	8*	-2.6*	0	27	-5	-16	?	-59
O=C(c1cc(-c2ccc3c(c2)OCO3)on1)N1CCN(c2ccc(F)cc2)CC1	0.22	-0.44	0	-14	-9	5	/	/
COc1ccc(OC)c(N(CC(=O)Nc2cccnc2)S(=O)(=O)c2ccc(OC)c(OC)c2)c1	2.2*	-0.95	-1	6	-11	-8	-12	?
Clc1ccc2nc(CSc3nnc(-c4c[nH]c5ccccc45)o3)cn2c1	-1	0.19	-1	-50	-12	1	/	/
CCOC(=O)C1CCCN(C(=O)c2cc(Cl)ccc2Cl)C1 (stereo not given)	5.5*	1.6	0	0	8	1	11	-76*
CCCOc1ccc2ccccc2c1/C=N/n1c(C)nnc1-n1nc(C)cc1C	3.4*	-0.5	-1	18	21	31	?	-38
C=CCn1cc(C(=O)NCCCOCC)c(=O)c2cc(S(=O)(=O)N(CC)CC)ccc21	-0.32	-0.27	-1	-11	41	4	/	/
COc1cccc(OCCCN2CCCCC2)c1	-0.53	-0.52	-1	-18	-20	22	/	/
O=C(Nc1nc(-c2ccc(Cl)s2)cs1)c1cccs1	-0.38	0.47	0	7	18	30	/	/
SMILES	M1 ag	M1 antag	S1P3 ag	S1P1 ag-PAM	RORa activator	SF1 activator	M1 agonist conf	M4 ag counter
Cc1csc(SCCn2c(N3CCN(c4ccccc4)CC3)nc3c2c(=O)[nH]c(=O)n3C)n1	5.4*	-2.5*	0	-11	-4	14	?	-57
COc1ccc(CCn2c(-c3ccco3)nc3ccccc3c2=O)cc1OC	11*	-2.1*	-1	-69	4	9	?	-73*
CCOC(=O)C1CCCN(C/C(O)=C(\C#N)c2nc(-c3ccc(Cl)cc3)cs2)C1 (stereo not given)	21*	0.14	-1	31	-27	17	?	-29
CC(C(=O)NCC1CCCO1)n1cccc1C(=O)c1ccccc1 (stereo not given)	21*	2.3*	-1	-2	-11	-19	-10	?
CCOC(=O)CNC(=O)CSc1ncnc2c1cnn2-c1ccccc1	-1.2	-0.94	-1	-2	29	-24	/	/
COc1ccc(Nc2nc(N)nc(CN3CCOCC3)n2)cc1	0.52	0.14	0	-1	5	6	/	/
COC(=O)c1cc2nc(-c3ccc(OC)cc3)cc(C(F)(F)F)n2n1	-1.4	0.91	1	-7	-1	-11	/	/
CCOC(=O)C1CCN(C(=O)c2cc3c(-c4ccc(OC)c(OC)c4)nn(C)c3s2)CC1	2.3*	-0.48	0	-56	1	10	-23	-32
Cc1nc2ccccc2n1CCC(=O)Nc1cccc(F)c1	-0.34	-0.013	-1	3	19	1	/	/
Cc1c(NC(=O)COC(=O)Cc2ccc(Cl)cc2)c(=O)n(-c2ccccc2)n1C	0.82	-0.0022	0	8	-4	2	/	/
O=C(Nc1ccccc1)c1ccccc1OCC(O)CN1C(=O)c2ccccc2S1(=O)=O (stereo not given)	6.1*	-1.9	-1	12	1	7	-20	?
COc1cccc(C(c2nnnn2Cc2ccccc2)N2CCN(C3CCCC3)CC2)c1OC (stereo not given)	2.8*	-1.7*	0	-18	-18	2	-14	-35
Cc1nc(N)sc1-c1nnc(SCC(=O)Nc2nccs2)n1C	-0.97	-0.24	-2	13	-23	-14	/	/
CCOc1ccc(NC(=O)CCN2CCCCC2)cc1	-0.7	-0.43	-1	-9	3	0	/	/
CCOC(=O)c1c(NC(=O)CSc2nnnn2C)sc(CC)c1C	0.56	0.79	0	-8	3	-29	/	/
O=C1CCC(C(=O)NC2(C(=O)NC3CCCCC3)CCCCC2)N1 (stereo not given)	-0.0019	0.015	/	/	7	0	/	/
